Each structure is given as a SMILES string.

Assay [1] relates to K562. In words: Cytotoxicity against human K562 cells after 72 hrs by MTT assay. As to conditions: K562, 72 h. The assay is classed as functional, cell-based. The procedure, abridged: (§1)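 Cells in RPMI-1640 were exposed to compound for 72 h, then given MTT and incubated a further 4 h at 37 °C. Formazan was dissolved in DMSO and absorbance read at 570 and 630 nm. Triplicate wells per point across three independent experiments. IC50 (50% inhibition of viability) was taken from concentration-response curves by linear regression, as the mean of three determinations.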

The subject of assay [2] is HCT-116. In words: Cytotoxicity against human HCT116 cells after 72 hrs by MTT assay. The assay is classed as functional, cell-based. As to conditions: HCT-116, 72 h. In a few lines: as §1
(In general: Formazan colour is commonly taken as a measure of viable cells.)

The test system of assay [3] is HeLa. The assay can be described thus: Cytotoxicity against human HeLa cells after 72 hrs by MTT assay. The assay is classed as functional, cell-based. In a few lines:
as §1

In assay [4] the test system is DU-145 (human). The assay can be described thus: Cytotoxicity against human DU145 cells after 72 hrs by MTT assay. Particulars: DU-145, 72 h.
The subject of assay [5] is SGC-7901 (human). In words: Cytotoxicity against human SGC7901 cells after 72 hrs by MTT assay. Particulars: SGC-7901, 72 h.

Consider `CCCNC(=S)N/N=C1\CC(c2ccc(O)cc2)Oc2cc(O)ccc21` (stereo not given), for which the IC50 (commonly the concentration that inhibits the measured activity by half) in assay [1] was found to be 31 µM; in assay [2] it was 54 µM; in assay [3] it was 40.2 µM; in assay [4], 31.2 µM; in assay [5], 74.7 µM.
Regarding `Oc1ccc(C2C/C(=N\NC(=S)N3CCCCC3)c3ccc(O)cc3O2)cc1` (stereo not given), the IC50 in assay [1] amounted to 13.7 µM; in assay [2], 50.9 µM; in assay [3] it was 74.4 µM; in assay [4], 40 µM; in assay [5], 55.3 µM.
With `CN1CCN(C(=S)N/N=C2\CC(c3ccc(O)cc3)Oc3cc(O)ccc32)CC1` (stereo not given), the IC50 is 23.1 µM in assay [1]; 60.4 µM in assay [2]; 65.8 µM in assay [3]; 10.1 µM in assay [4]; 98.8 µM in assay [5].
Consider `CC(C)(C)NC(=S)N/N=C1\CC(c2ccc(O)cc2)Oc2cc(O)ccc21` (stereo not given), for which the IC50 in assay [1] stood at 8.9 µM; in assay [2], 25.9 µM; in assay [3] it was 50 µM; in assay [4], 31 µM; in assay [5], 42.9 µM.
As for `CCCN(CCC)C(=S)N/N=C1\CC(c2ccc(O)cc2)Oc2cc(O)ccc21` (stereo not given), the IC50 in assay [1] was 12.4 µM; in assay [2] it was 41.9 µM; in assay [3], 75.3 µM; in assay [4] it was 32.2 µM; in assay [5], 62.1 µM.
Take `Oc1ccc(C2C/C(=N\NC(=S)N3CCOCC3)c3ccc(O)cc3O2)cc1` (stereo not given): the IC50 in assay [1] turned out to be 29.4 µM; in assay [2], 63.5 µM; in assay [3], 76.3 µM; in assay [4] it was 52.2 µM; in assay [5], 84.5 µM.
In the case of `CCCCNC(=S)N/N=C1\CC(c2ccc(O)cc2)Oc2cc(O)ccc21` (stereo not given), the IC50 in assay [1] is 17 µM; in assay [2] it was 49.3 µM; in assay [3], above 100 µM; in assay [4] it was 50.8 µM; in assay [5] it was 57.7 µM.
Consider `O=C1C[C@@H](c2ccc(O)cc2)Oc2cc(O)ccc21` [LIQUIRTIGENIN], for which the IC50 was above 100 µM in assay [1]; 37.2 µM in assay [2]; above 100 µM in assay [3]; 92.4 µM in assay [4]; above 100 µM in assay [5].
Take `Oc1ccc(C2C/C(=N\NC(=S)N3CCNCC3)c3ccc(O)cc3O2)cc1` (stereo not given): the IC50 was 26.2 µM in assay [1]; 79.4 µM in assay [2]; above 100 µM in assay [3]; 22.5 µM in assay [4]; above 100 µM in assay [5].
Turning to `Oc1ccc(C2C/C(=N\NC(=S)N3CCCC3)c3ccc(O)cc3O2)cc1` (stereo not given), the IC50 in assay [1] came to 17.3 µM; in assay [2], 52.3 µM; in assay [3] it was 65.2 µM; in assay [4], 37 µM; in assay [5], 51.7 µM.
The matching figures for `O=c1[nH]cc(F)c(=O)[nH]1` [FLUOROURACIL]: 45.4 µM, 1.93 µM, 9.7 µM, 2.95 µM and 2.19 µM.
The corresponding values for `CC(C)NC(=S)N/N=C1\CC(c2ccc(O)cc2)Oc2cc(O)ccc21` (stereo not given) are 21.3 µM, 38.2 µM, 68.1 µM, 35.2 µM and 60.4 µM.

(Values after ChEMBL document CHEMBL1208677, “Synthesis and antitumor activity of liquiritigenin thiosemicarbazone derivatives” (Eur J Med Chem, 2010).)
